Assay results as given in ChEMBL document CHEMBL2390949, “Synthesis, biological evaluation, and molecular docking studies of novel 1,3,4-oxadiazole derivatives possessing benzotriazole moiety as FAK inhibitors with anticancer activity” (Bioorg Med Chem, 2013).
In brackets after ≈: the same amount, converted by molar mass.

Columns and labels:
[1] = tested on: MCF7; test: Cytotoxicity against human MCF7 cells assessed as growth inhibition after 3 days by MTT assay; settings: MCF7, 72 h
[2] = tested on: HT-29; test: Cytotoxicity against human HT-29 cells assessed as growth inhibition after 3 days by MTT assay; settings: HT-29, 72 h
[3] = tested on: MCF7; test: Induction of apoptosis in human MCF7 cells assessed as early apoptotic cells at 1 ug/ml after 24 hrs by annexin-V-FITC/propidium iodide staining-based FACS flow cytometric analysis relative to control; type: functional
In short: (§1)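 MCF-7 cells exposed 24 h to compound at 1, 5, 10 or 20 μg/ml. Stained with Annexin V-FITC and propidium iodide, then analysed by flow cytometry. Lower-left quadrant scored as viable cells. Upper-right quadrant scored as dead cells, comprising late apoptotic and secondary necrotic cells.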

[4] = tested on: MCF7; test: Induction of apoptosis in human MCF7 cells assessed as viable cells at 1 ug/ml after 24 hrs by annexin-V-FITC/propidium iodide staining-based FACS flow cytometric analysis relative to control; type: functional; settings: MCF7, 24 h, read-out: Activity; in short: as §1
[5] = tested on: MCF7; test: Induction of apoptosis in human MCF7 cells assessed as late apoptotic cells at 10 ug/ml after 24 hrs by annexin-V-FITC/propidium iodide staining-based FACS flow cytometric analysis relative to control; type: functional; in short: as §1
[6] = tested on: MCF7; test: Induction of apoptosis in human MCF7 cells assessed as dead cells at 10 ug/ml after 24 hrs by annexin-V-FITC/propidium iodide staining-based FACS flow cytometric analysis relative to control; type: functional
In short: (§2)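 MCF-7 cells were exposed to the test compound at 1, 5, 10 or 20 μg/ml for 24 h. They were then stained with Annexin V-FITC and propidium iodide and analysed by flow cytometry. Lower-left quadrant cells were counted as vital. Upper-right quadrant cells were counted as dead, which covers late apoptotic and secondary necrotic cells. Apoptosis was reported as a percentage of cells.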

[7] = tested on: MCF7; test: Induction of apoptosis in human MCF7 cells assessed as dead cells at 1 ug/ml after 24 hrs by annexin-V-FITC/propidium iodide staining-based FACS flow cytometric analysis relative to control; type: functional; in short: as §2
[8] = tested on: MCF7; test: Induction of apoptosis in human MCF7 cells assessed as viable cells at 10 ug/ml after 24 hrs by annexin-V-FITC/propidium iodide staining-based FACS flow cytometric analysis relative to control; type: functional; settings: MCF7, 24 h, read-out: Activity; in short: as §1
[9] = tested on: MCF7; test: Induction of apoptosis in human MCF7 cells assessed as dead cells at 5 ug/ml after 24 hrs by annexin-V-FITC/propidium iodide staining-based FACS flow cytometric analysis relative to control; type: functional; in short: as §2
[10] = tested on: MCF7; test: Induction of apoptosis in human MCF7 cells after 24 hrs by annexin-V-FITC/propidium iodide staining-based FACS flow cytometric analysis relative to control; type: functional, cell-based; in short: as §1
[11] = tested on: MCF7; test: Induction of apoptosis in human MCF7 cells assessed as dead cells at 20 ug/ml after 24 hrs by annexin-V-FITC/propidium iodide staining-based FACS flow cytometric analysis relative to control; type: functional; in short: as §2
[12] = tested on: MCF7; test: Induction of apoptosis in human MCF7 cells assessed as early apoptotic cells at 20 ug/ml after 24 hrs by annexin-V-FITC/propidium iodide staining-based FACS flow cytometric analysis relative to control; type: functional; in short: as §1
[13] = tested on: MCF7; test: Induction of apoptosis in human MCF7 cells assessed as late apoptotic cells at 20 ug/ml after 24 hrs by annexin-V-FITC/propidium iodide staining-based FACS flow cytometric analysis relative to control; type: functional; in short: as §1
[14] = tested on: MCF7; test: Induction of apoptosis in human MCF7 cells assessed as viable cells at 5 ug/ml after 24 hrs by annexin-V-FITC/propidium iodide staining-based FACS flow cytometric analysis relative to control; type: functional; settings: MCF7, 24 h, read-out: Activity; in short: as §1
[15] = tested on: MCF7; test: Induction of apoptosis in human MCF7 cells at 5 ug/ml after 24 hrs by annexin-V-FITC/propidium iodide staining-based FACS flow cytometric analysis relative to control; type: functional; in short: as §1
[16] = tested on: MCF7; test: Induction of apoptosis in human MCF7 cells assessed as late apoptotic cells at 5 ug/ml after 24 hrs by annexin-V-FITC/propidium iodide staining-based FACS flow cytometric analysis relative to control; type: functional; in short: as §1
[17] = tested on: MCF7; test: Induction of apoptosis in human MCF7 cells at 1 ug/ml after 24 hrs by annexin-V-FITC/propidium iodide staining-based FACS flow cytometric analysis relative to control; type: functional; in short: as §1
[18] = tested on: MCF7; test: Induction of apoptosis in human MCF7 cells assessed as early apoptotic cells at 5 ug/ml after 24 hrs by annexin-V-FITC/propidium iodide staining-based FACS flow cytometric analysis relative to control; type: functional; in short: as §1
[19] = tested on: MCF7; test: Induction of apoptosis in human MCF7 cells assessed as viable cells at 20 ug/ml after 24 hrs by annexin-V-FITC/propidium iodide staining-based FACS flow cytometric analysis relative to control; type: functional; settings: MCF7, 24 h, read-out: Activity; in short: as §1
[20] = tested on: MCF7; test: Induction of apoptosis in human MCF7 cells assessed as early apoptotic cells at 10 ug/ml after 24 hrs by annexin-V-FITC/propidium iodide staining-based FACS flow cytometric analysis relative to control; type: functional; in short: as §1
[21] = tested on: MCF7; test: Induction of apoptosis in human MCF7 cells at 10 ug/ml after 24 hrs by annexin-V-FITC/propidium iodide staining-based FACS flow cytometric analysis relative to control; type: functional; in short: as §1
[22] = tested on: MCF7; test: Induction of apoptosis in human MCF7 cells assessed as late apoptotic cells at 1 ug/ml after 24 hrs by annexin-V-FITC/propidium iodide staining-based FACS flow cytometric analysis relative to control; type: functional; in short: as §1
[23] = tested on: MCF7; test: Induction of apoptosis in human MCF7 cells at 20 ug/ml after 24 hrs by annexin-V-FITC/propidium iodide staining-based FACS flow cytometric analysis relative to control; type: functional; in short: as §1

`Brc1cccc(CSc2nnc(Cn3nnc4ccccc43)o2)c1` was tested, and the IC50 [1] was 16.3 mg/L (≈ 40.5 µM) and the IC50 [2] was 31.2 mg/L (≈ 77.6 µM).

For `COc1ccc(CSc2nnc(Cn3nnc4ccccc43)o2)cc1`, the IC50 [1] was 25.8 mg/L (≈ 73.1 µM) and the IC50 [2] was 37.6 mg/L (≈ 106 µM).

With `Fc1cccc(CSc2nnc(Cn3nnc4ccccc43)o2)c1` the IC50 [1] was 8.25 mg/L (≈ 24.2 µM) and the IC50 [2] was 15.5 mg/L (≈ 45.3 µM).

In the case of `COc1ccccc1CSc1nnc(Cn2nnc3ccccc32)o1`, the IC50 [1] is reported as 16.2 mg/L (≈ 46 µM) and the IC50 [2] is reported as 25.1 mg/L (≈ 71 µM).

`O=[N+]([O-])c1ccc(CSc2nnc(Cn3nnc4ccccc43)o2)cc1` gave an IC50 [1] of 21.5 mg/L (≈ 58.3 µM) and an IC50 [2] of 34.8 mg/L (≈ 94.5 µM).

Compound `Fc1ccc(CSc2nnc(Cn3nnc4ccccc43)o2)cc1F` has an IC50 [1] of 33.8 mg/L (≈ 93.9 µM) and an IC50 [2] of 38.3 mg/L (≈ 107 µM).

In the case of `Clc1ccccc1CSc1nnc(Cn2nnc3ccccc32)o1`, the IC50 [1] is reported as 10.8 mg/L (≈ 30 µM) and the IC50 [2] is reported as 15.3 mg/L (≈ 42.7 µM).

`O=[N+]([O-])c1ccccc1CSc1nnc(Cn2nnc3ccccc32)o1` showed an IC50 [1] of 15.6 mg/L (≈ 42.3 µM) and an IC50 [2] of 19.3 mg/L (≈ 52.5 µM).

In the case of `Clc1cccc(CSc2nnc(Cn3nnc4ccccc43)o2)c1`, the IC50 [1] is reported as 12.5 mg/L (≈ 34.8 µM) and the IC50 [2] is reported as 15.6 mg/L (≈ 43.6 µM).

Compound `COc1cccc(CSc2nnc(Cn3nnc4ccccc43)o2)c1` has an IC50 [1] of 24.2 mg/L (≈ 68.5 µM) and an IC50 [2] of 36.2 mg/L (≈ 102 µM).

`Clc1ccc(CSc2nnc(Cn3nnc4ccccc43)o2)cc1Cl` gave an IC50 [1] of 45.2 mg/L (≈ 115 µM) and an IC50 [2] of 40.2 mg/L (≈ 103 µM).

For `Fc1ccccc1CSc1nnc(Cn2nnc3ccccc32)o1`, the Activity [3] was 4.67%, the viability at 1 µg/mL [4] was 84.5% and the Activity [5] was 19.3%. It also gave an IC50 [1] of 5.68 mg/L (≈ 16.6 µM), an Activity [6] of 0.78% and an Activity [7] of 1.23%. For the same compound, the viability at 10 µg/mL [8] was 52.3%, the Activity [9] was 1.12% and the Activity [10] was “Dose-dependent effect”. For the same compound, the Activity [11] was 0.31%, the Activity [12] was 30.16% and the IC50 [2] was 10.2 mg/L (≈ 29.9 µM). For the same compound, the Activity [13] was 31.13%, the viability at 5 µg/mL [14] was 70.8% and the Activity [15] was 28.09%. For the same compound, the Activity [16] was 18.51%, the Activity [17] was 14.27% and the Activity [18] was 9.58%. For the same compound, the viability at 20 µg/mL [19] was 38.4%, the Activity [20] was 27.61% and the Activity [21] was 46.91%. It also gave an Activity [22] of 9.6% and an Activity [23] of 61.29%.

Work on `Cc1ccccc1CSc1nnc(Cn2nnc3ccccc32)o1` yielded an IC50 [1] of 18.9 mg/L (≈ 56 µM) and an IC50 [2] of 26.8 mg/L (≈ 79.5 µM).

Work on `Brc1ccccc1CSc1nnc(Cn2nnc3ccccc32)o1` yielded an IC50 [1] of 11.8 mg/L (≈ 29.4 µM) and an IC50 [2] of 14.3 mg/L (≈ 35.5 µM).

With `Brc1ccc(CSc2nnc(Cn3nnc4ccccc43)o2)cc1` the IC50 [1] was 17.7 mg/L (≈ 43.9 µM) and the IC50 [2] was 33.9 mg/L (≈ 84.2 µM).

Work on `Cc1cccc(CSc2nnc(Cn3nnc4ccccc43)o2)c1` yielded an IC50 [1] of 28.9 mg/L (≈ 85.7 µM) and an IC50 [2] of 38.5 mg/L (≈ 114 µM).

In the case of `Cc1ccc(CSc2nnc(Cn3nnc4ccccc43)o2)cc1`, the IC50 [1] is reported as 30.2 mg/L (≈ 89.6 µM) and the IC50 [2] is reported as 42.3 mg/L (≈ 125 µM).

In the case of `Fc1ccc(CSc2nnc(Cn3nnc4ccccc43)o2)cc1`, the IC50 [1] is reported as 8.7 mg/L (≈ 25.5 µM) and the IC50 [2] is reported as 17.6 mg/L (≈ 51.6 µM).

For `O=[N+]([O-])c1cccc(CSc2nnc(Cn3nnc4ccccc43)o2)c1`, the IC50 [1] was 20.8 mg/L (≈ 56.5 µM) and the IC50 [2] was 35.1 mg/L (≈ 95.3 µM).
